pEC50: −log10 of the molar value.
How the values were obtained:
[1] = Cytotoxicity against human CRL8155 cells after 48 hrs by Alamar Blue assay; type: cell-based; conditions: crl8155, 48 h
[2] = tested on: Trypanosoma brucei brucei; experiment: Antiparasitic activity against Trypanosoma brucei brucei BF427 assessed as growth inhibition by Alamar Blue assay; type: functional, organism-based
Summary of the method: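 Bloodstream-form T. brucei brucei BF427 grown with serial compound dilutions, each tested in triplicate. Growth quantified with AlamarBlue. Pentamidine isothionate included in every assay as positive control.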

HepG2 = experiment: Cytotoxicity against human HepG2 cells after 48 hrs by Alamar Blue assay; type: cell-based; conditions: hepg2, 48 h
L6 = experiment: Cytotoxicity against rat L6 cells after 48 hrs by Alamar Blue assay; type: cell-based; conditions: l6, 48 h

| SMILES | CC50 [1] | pEC50 [2] | CC50 (HepG2) | CC50 (L6) |
| --- | --- | --- | --- | --- |
| O=C(Nc1ccc(F)c(-c2nc3cc(-c4cccc(Cl)c4)cnc3[nH]2)c1)N1CCCC1 | 2.8 µM | 8.70 | > 50 µM | – |
| Cc1cccc(-c2cnc3[nH]c(-c4cc(NC(=O)N5CCCC5)ccc4F)nc3c2)c1 | 5 µM | 8.70 | 10 µM | – |
| O=C(Nc1ccc(Cl)c(-c2nc3ccccc3o2)c1)c1ccco1 | – | < 4.70 | – | – |
| O=C(Nc1ccc(F)c(-c2nc3ncccc3o2)c1)C1CCCO1 (stereo not drawn) | – | < 5.00 | – | – |
| O=C(Nc1ccc(Cl)c(-c2nc3ncccc3o2)c1)N1CCCCC1 | – | 5.72 | – | – |
| O=C(Nc1ccc(F)c(-c2nc3cc(-c4ccccc4Cl)cnc3[nH]2)c1)N1CCCC1 | – | 8.30 | – | – |
| Cc1cccc(C(=O)Nc2ccc(Cl)c(-c3nc4ccccc4o3)c2)c1 | – | < 4.70 | – | – |
| Fc1ccc(NCc2ccccc2)cc1-c1nc2ncccc2o1 | – | < 4.70 | – | – |
| O=C(Nc1ccc(Cl)c(-c2nc3ccccc3o2)c1)c1ccccc1 | – | < 4.70 | – | – |
| Cn1cncc1C(=O)Nc1ccc(F)c(-c2nc3ncccc3o2)c1 | – | < 4.70 | – | > 50 µM |
| O=C(Nc1ccc(Cl)c(-c2nc3ccccc3o2)c1)c1cccc(F)c1 | – | < 4.70 | – | – |
| CN1CCN(C(=O)c2cc(NC(=O)c3ccco3)ccc2Cl)CC1 | – | < 4.70 | – | – |
| O=C(Nc1ccc(Cl)c(C(=O)N2CCOCC2)c1)c1ccco1 | – | < 4.70 | – | – |
| O=C(Nc1ccc(F)c(-c2nc3ncc(-c4ccc(-c5ccccc5)cc4)cc3o2)c1)c1ccco1 | – | 6.38 | – | > 50 µM |
| O=C(Nc1ccc(F)c(-c2nc3ncccc3o2)c1)c1ccco1 | – | 6.92 | – | > 50 µM |
| CN(C(=O)c1ccco1)c1ccc(F)c(-c2nc3ncccc3o2)c1 | – | < 5.00 | – | > 50 µM |
| Nc1ccc(Cl)c(-c2nc3ncccc3o2)c1 | – | < 4.70 | – | – |
| N=C(N)c1ccc(OCCCCCOc2ccc(C(=N)N)cc2)cc1 [PENTAMIDINE] | – | 8.76 | – | – |
| COc1ccccc1-c1cnc2[nH]c(-c3cc(NC(=O)N4CCCC4)ccc3F)nc2c1 | 13 µM | 8.30 | > 50 µM | – |
| Cc1ccccc1C(=O)Nc1ccc(Cl)c(-c2nc3ccccc3o2)c1 | – | < 4.70 | – | – |
| O=C(Nc1ccc(Cl)c(-c2nc3ncccc3o2)c1)N1CCCC1 | > 50 µM | 7.05 | > 50 µM | – |
| O=C(Nc1ccc(Cl)c(-c2nc3ccccc3o2)c1)c1ccccc1F | – | < 4.70 | – | – |
| O=C(Nc1ccc(F)c(-c2nc3cc(-c4ccc(Cl)nc4)cnc3[nH]2)c1)N1CCCC1 | 3.8 µM | 8.00 | > 50 µM | – |
| CC(=O)N(C(=O)c1ccco1)c1ccc(F)c(-c2nc3ncccc3o2)c1 | – | 6.30 | – | – |
| O=C(Nc1ccc(Cl)c(-c2nc3ncccc3o2)c1)c1ccccc1 | – | 5.15 | – | > 50 µM |

| SMILES | CC50 [1] | pEC50 [2] | CC50 (HepG2) | CC50 (L6) |
| --- | --- | --- | --- | --- |
| COc1ccc(-c2cnc3nc(-c4cc(NC(=O)c5ccco5)ccc4F)oc3c2)cc1 | – | 6.77 | – | – |
| O=C(Nc1ccc(F)c(-c2nc3cc(-c4ccsc4)cnc3[nH]2)c1)N1CCCC1 | 6 µM | 8.70 | > 50 µM | – |
| O=C(Nc1ccc(F)c(-c2nc3cc(-c4cncc(Cl)c4)cnc3[nH]2)c1)N1CCCC1 | 38 µM | 8.30 | > 50 µM | – |
| O=C(Nc1ccc(Cl)c(C(=O)N2CCNCC2)c1)c1ccco1 | – | < 4.70 | – | – |
| CN(C)C(=O)Nc1ccc(Cl)c(-c2nc3ncccc3o2)c1 | – | 6.40 | – | > 50 µM |
| O=C(Nc1ccc(F)c(-c2nc3cc(-c4cccc(OC(F)(F)F)c4)cnc3[nH]2)c1)N1CCCC1 | 11 µM | 7.52 | > 50 µM | – |
| CCN(CC)CCCC(C)Nc1c2ccc(Cl)cc2nc2ccc(OC)cc12 (stereo not drawn) [QUINACRINE] | 3.92 µM | – | 9.78 µM | – |
| O=C(Nc1ccccc1)Nc1ccc(Cl)c(-c2nc3ncccc3o2)c1 | – | 4.92 | – | > 50 µM |
| COc1cccc(-c2cnc3[nH]c(-c4cc(NC(=O)N5CCCC5)ccc4F)nc3c2)c1 | 3.6 µM | 8.00 | 35 µM | – |
| Fc1ccc(NC(=S)c2ccco2)cc1-c1nc2ncccc2o1 | – | 6.39 | – | > 50 µM |
| O=C(Nc1ccc(F)c(-c2nc3ncc(Br)cc3o2)c1)c1ccco1 | – | 6.64 | – | > 50 µM |
| CC(=O)Nc1ccc(F)c(-c2nc3ncccc3o2)c1 | – | < 4.70 | – | > 50 µM |
| O=C(Nc1ccc(F)c(-c2nc3c(Cl)ccnc3[nH]2)c1)c1ccco1 | – | 6.92 | – | – |
| COc1ncc(-c2cnc3[nH]c(-c4cc(NC(=O)N5CCCC5)ccc4F)nc3c2)cn1 | 3.9 µM | 7.22 | 9.8 µM | – |
| O=C(Nc1ccc(F)c(-c2nc3cc(F)cnc3[nH]2)c1)c1ccco1 | – | 6.70 | – | – |
| Cc1ccoc1C(=O)Nc1ccc(F)c(-c2nc3ncccc3o2)c1 | – | 7.00 | – | > 50 µM |
| O=C(Nc1ccc(-c2ccc(F)cc2)c(-c2nc3ncccc3o2)c1)c1ccco1 | – | < 4.30 | – | > 50 µM |
| N#Cc1cnc2nc(-c3cc(NC(=O)c4ccco4)ccc3F)oc2c1 | – | 6.42 | – | > 50 µM |
| O=C(Nc1ccc(F)c(-c2nc3cnccc3o2)c1)c1ccco1 | – | < 4.70 | – | – |
| O=C(Nc1ccc(F)c(-c2nc3cc(-c4cnc(Cl)nc4)cnc3[nH]2)c1)N1CCCC1 | – | 7.40 | – | 14.3 µM |
| COc1ccc(NC(=O)c2ccco2)cc1-c1nc2ncccc2o1 | – | < 5.00 | – | > 50 µM |
| CC(C)NC(=O)Nc1ccc(Cl)c(-c2nc3ncccc3o2)c1 | – | 6.00 | – | > 50 µM |
| N#Cc1ccc(NC(=O)c2ccco2)cc1-c1nc2ncccc2o1 | – | 6.40 | – | > 50 µM |
| O=C(Nc1ccc(-c2ccc(F)c(F)c2)c(-c2nc3ncccc3o2)c1)c1ccco1 | – | < 4.30 | – | > 50 µM |
| O=C(Nc1ccc(F)c(-c2nc3ncccc3o2)c1)c1cccnc1 | – | 5.15 | – | > 50 µM |

| SMILES | CC50 [1] | pEC50 [2] | CC50 (HepG2) | CC50 (L6) |
| --- | --- | --- | --- | --- |
| O=C(Nc1ccc(F)c(-c2nc3cccnc3[nH]2)c1)c1ccco1 | – | 6.70 | – | – |
| O=C(Nc1ccc(F)c(-c2nc3ncccc3o2)c1)c1cnccn1 | – | 6.05 | – | > 50 µM |
| O=C(Nc1ccc(F)c(-c2nc3cc(-c4cccs4)cnc3[nH]2)c1)N1CCCC1 | 9 µM | 8.40 | – | – |
| Cc1ccc(NC(=O)c2ccco2)cc1-c1nc2ncccc2o1 | – | 6.37 | – | > 50 µM |
| O=C(Nc1ccc(F)c(-c2nc3ncccc3o2)c1)c1ccoc1 | – | 6.82 | – | > 50 µM |
| Cc1cc(-c2cnc3[nH]c(-c4cc(NC(=O)N5CCCC5)ccc4F)nc3c2)ccc1F | > 50 µM | 7.70 | – | – |
| O=C(Nc1ccc(F)c(CNc2ccc(Cl)cn2)c1)c1ccco1 | – | < 5.00 | – | – |
| Cn1cccc1C(=O)Nc1ccc(F)c(-c2nc3ncccc3o2)c1 | – | 5.96 | – | > 50 µM |
| CNC(=O)Nc1ccc(F)c(-c2nc3ncccc3o2)c1 | – | 5.42 | – | > 50 µM |
| CC(=O)c1cccc(-c2cnc3[nH]c(-c4cc(NC(=O)N5CCCC5)ccc4F)nc3c2)c1 | – | 8.52 | – | – |
| COc1cc([C@@H]2c3cc4c(cc3[C@H](O)[C@H]3COC(=O)[C@H]23)OCO4)cc(OC)c1OC [PODOFILOX] | – | – | – | 0.014 µM |
| O=S(=O)(Nc1ccc(Cl)c(-c2nc3ncccc3o2)c1)c1ccccc1 | – | < 4.70 | – | > 50 µM |
| Fc1ccc(N(Cc2ccccc2)Cc2ccccc2)cc1-c1nc2ncccc2o1 | – | 5.96 | – | > 50 µM |
| O=C(Nc1ccc(Cl)c(-c2nc3ccccc3o2)c1)C1CCCCC1 | – | < 4.70 | – | – |
| O=C(Nc1ccc(Cl)c(-c2nc3ncccc3o2)c1)c1cccs1 | – | 5.82 | – | > 50 µM |
| O=C(Nc1ccc(F)c(-c2nc3ncc(-c4cccc(Cl)c4)cc3o2)c1)c1ccco1 | – | 7.30 | – | > 50 µM |
| O=C(Nc1ccc(-c2ccncc2)c(-c2nc3ncccc3o2)c1)c1ccco1 | – | < 4.70 | – | – |
| O=C(Nc1ccc(F)c(-c2nc3ccc(Cl)nc3[nH]2)c1)c1ccco1 | – | 5.00 | – | – |
| Cc1ccc(C(=O)Nc2ccc(F)c(-c3nc4ncccc4o3)c2)o1 | – | 6.70 | – | > 50 µM |
| O=C(Nc1ccc(F)c(-c2nc3ncccc3o2)c1)c1cc2ccccc2o1 | – | < 5.00 | – | > 50 µM |
| CS(=O)(=O)Nc1ccc(Cl)c(-c2nc3ncccc3o2)c1 | – | 5.21 | – | > 50 µM |
| O=C(Nc1ccc(F)c(C(=O)Nc2ccc(Cl)cn2)c1)c1ccco1 | – | 5.15 | – | – |
| O=C(Nc1ccc(F)c(-c2nc3ncccc3o2)c1)c1cnco1 | – | 5.72 | – | > 50 µM |
